# Diaphorase inh: counter-screen for diaphorase-based assays: diaphorase inhibitors and chemical oxidizers. diaphorase resazurin-to-resorufin fluorescence, NADH, 16 min; bacterial (C. kluyveri) enzyme, not human. inhibition, % at 20 µM. 0.69% of 190,000 active. AID 1217;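 active means primary screen inhibition at 20 µM above a set limit, cut at about 50% in these data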;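 further: plate controls were DMSO with full reaction for no effect and wells lacking NADH for full effect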
#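 Benchmarks: positive control wells lacking NADH, neutral wells with DMSO only. System: bacterial diaphorase enzyme (C. kluyveri). Input: 0.14 U/mL diaphorase, enzyme working solution. Detection: resorufin fluorescence, excitation 544 nm, emission 590 nm. Times: 16-min room-temperature incubation before reading.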
# G6PDH counter: inhibits Leuconostoc G6PDH, flagging false hits in G6PDH-based assays | Purified L. mesenteroides G6PDH, diaphorase/resazurin coupled fluorescence, 45 min | inhibition, % at 5 µM | 0.12% of 200,000 active | AID 1020
# Lmaj promast: Leishmania major promastigote growth inhibition; Leishmania major promastigotes, resazurin fluorescence viability; inhibition, % at 10 µM; 9% of 200,000 active;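 further: promastigotes grown with compound for 44 hours at 28 °C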
# DTT redox prof: compounds producing H2O2 with reducing agent – biochemical, NIH compound library profiling, artefact control for MLSCN library redox annotation, primary screen; DTT-dependent redox cycling H2O2, phenol red/HRP absorbance; 100% = 100 µM peroxide control, 0% = buffer; activation, % at 10 µM; 0.03% of 200,000 active; AID 878;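 active means activation of at least 50% relative to the plate's high and low controls in the primary single-dose screen; inactive means activation below 50%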;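 further: compound incubated with DTT at 0.8 mM final as the reducing agent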
# PfG6PD inh: PfG6PD (Plasmodium falciparum) enzyme inhibition | PfGluPho enzyme, NADPH resazurin-diaphorase fluorescence | inhibition, % at 20 µM | 0.78% of 350,000 active;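 active means inhibition reaching at least a set limit at 20 µM in the primary screen, cut at about 59% in these data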;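 further: 0% = DMSO wells with substrate and 100% = DMSO wells lacking glucose-6-phosphate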
# Diaph act CS: counter-screen for diaphorase-based assays: diaphorase activators and chemical reducers | Diaphorase/resazurin coupled assay, resorufin fluorescence, 16 min; active compounds read high; 1 = vehicle wells, 0 = NADH-free wells | activation factor at 20 µM | 0.005% of 190,000 active;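 active means diaphorase activity raised at least twofold by the compound at 20 µM; inactive means activation factor below 2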
#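 Material: Purified diaphorase enzyme from Clostridium kluyveri | Buffer or medium: 50 mM HEPES pH 7.4 with 4.542 mM MgCl2, 0.005% Tween 20 | Times: 16 min enzyme reaction, ambient temperature | Signal: Red resorufin fluorescence at 544/590 nm excitation/emission | Measure: Increased resorufin signal from activators or reducing compounds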
# Starred values were filed as active, the others as inactive; nt = no result given. The sample as a whole holds a higher share of hits than the screen did. Unless noted, no stated cut-off is given here; in the data, active means inhibition above about 50%; inactive means the rest.
SMILES,Diaphorase inh,G6PDH counter,Lmaj promast,DTT redox prof,PfG6PD inh,Diaph act CS
Cc1cccc(N2CCN(C(=O)Cc3ccc(-n4c(=O)[nH]c5ccsc5c4=O)cc3)CC2C)c1 (centres undefined),17.2,9.7,55.9*,0.1,-22.4,0.8
CCc1nnc(NC(=O)c2ccc3ccccc3n2)s1,-5.7,3.0,55.9*,0.2,9.5,1.1
CC1CN(C(=O)c2ccccc2)C(=Nc2cccc(S(=O)(=O)N(C)C)c2)S1 (centres undefined),4.2,0.6,82.8*,0.3,1.4,1
O=C1CC(NS(=O)(=O)c2cccnc2)CN1c1cccc(F)c1 (centres undefined),nt,nt,nt,nt,13.8,nt
O=C(NCc1cccnc1)[C@@H]1CC=C[C@@H]2CCN(Cc3ccccc3)C(=O)[C@@H]21,nt,nt,nt,nt,3.2,nt
CCOC(=O)CCCCNCc1ccccc1,2.0,6.3,-7.5,-2.7,-4.5,1
CCOc1ccc(-n2c(=S)sc3c(=O)[nH]c(SCC(=O)C(C)(C)C)nc32)cc1,67.5*,1.3,0.9,-1.2,5.7,0.3
COc1ccc(CCNC(=O)CCC(=O)N2CCOc3ccc(Cl)cc32)cc1OC,nt,nt,nt,nt,3.2,nt
COc1ccc(S(=O)(=O)N2CCOCC2)cc1NC(=O)CCc1nc2ccccc2c(=O)[nH]1,nt,nt,nt,nt,-3.6,nt
CN1CC(c2ccc(Cl)c(Cl)c2)[C@@]2(COc3ccccc3C2=O)[C@@]12C(=O)Nc1ccccc12 (some centres undefined),19.2,-29.2,80.7*,0.7,23.5,0.8
O=C1C=C(Nc2ccccc2)C(=O)c2ccccc21,17.6,24.6,99.9*,-0.1,-6.4,0.8
Cn1c(N)c(S(=O)(=O)NCc2ccc(F)cc2)c(=O)n(C)c1=O,nt,nt,nt,nt,7.0,nt
Cc1c(C#N)c(NC(=O)CCl)n(Cc2ccccc2)c1C,9.9,3.8,90.1*,0.3,6.1,0.9
CCN(CC)c1ccc(CNc2nc3ccccc3n2CCN2CCCCC2)cc1,4.7,-2.0,100.5*,-0.5,12.3,1
C(=C\c1nc(N2CCCC2)c2ccccc2n1)/c1ccccc1,-14.6,-16.3,70.9*,0.2,19.9,1.1
COc1ccc(CN(C(=O)c2ccc(-c3ccccc3)[nH]2)C(C(=O)NC(C)(C)C)c2ccncc2)cc1 (centres undefined),15.0,6.1,93.4*,0.2,11.6,0.8
CN1C2C=C(N(CCc3c[nH]c4ccccc34)C(=O)c3ccc(Cl)cc3)CC1CC2 (centres undefined),13.3,1.6,100.6*,1.9,8.7,0.9
COCCn1c(SCC(=O)N2CCCCC2)nc2c(c1=O)SC(C)C2 (centres undefined),nt,nt,nt,nt,-2.7,nt
CCCCNc1cc(C)nc(NCc2ccccc2)n1,-10.0,5.3,100.5*,-0.3,-4.8,1.1
CS(=O)(=O)N(Cc1ccccc1)c1ccc(C(=O)NCCSc2ccccn2)cc1,7.1,-0.4,59.7*,0.1,5.1,0.9
O=C(Nc1nc(COc2ccccc2)cs1)C12CC3CC(CC(C3)C1)C2,33.4,10.4,99.5*,0.2,-3.6,0.7
Cc1cc(-n2cnnn2)ccc1C(C)C,15.1,2.2,-3.7,-2.0,0.9,0.8
O=C1COc2ccc(N3C(=O)C=CC3=O)cc2N1,17.6,13.1,-1.5,-0.2,nt,0.8
Cc1ccc(C(=O)CC(=O)COc2ccc(Cl)cc2)cc1,2.4,19.5,66.3*,-0.2,-9.6,1
Cc1ccc2[nH]c(=O)c(CN(CC3CCCO3)C(=S)NCc3ccco3)cc2c1 (centres undefined),19.4,-15.7,57.1*,-0.7,6.5,0.8
SMILES,Diaphorase inh,G6PDH counter,Lmaj promast,DTT redox prof,PfG6PD inh,Diaph act CS
CC(/C=N/NC(=O)c1ccccc1F)=C\c1ccccc1,nt,nt,nt,nt,11.8,nt
CCc1noc(C)c1C(=O)OC(C)C(=O)Nc1ccccc1OC (centres undefined),nt,nt,nt,nt,14.0,nt
CN1C(=O)C2(Nc3ccccc3-c3nc4ccccc4n32)c2ccccc21 (centres undefined),83.5*,0.9,2.9,1.1,15.0,0.2
CCOC(=O)c1c(C)n(C)c2ccc(O)c(CN(CC)CC)c12,20.8,6.0,61.9*,0.2,13.0,0.8
Oc1ccc(NCc2cccc(OCc3ccc(F)cc3)c2)cc1,23.0,25.3,21.0,-1.6,48.2,0.8
Nc1c(Br)cc(Br)c2c1-c1ccc([N+](=O)[O-])cc1C2,nt,nt,nt,nt,11.5,nt
Cc1ccc(CSCC(=O)N2CCN(Cc3ccc4c(c3)OCO4)CC2)cc1,10.4,0.8,59.3*,0.4,0.8,0.9
Cc1ccc([C@@H]2C[C@H]3CN(Cc4cccc(Cl)c4)C(=O)[C@]34CCCN24)o1,43.7,3.9,4.3,-0.3,2.4,0.6
C(#Cc1ccc(C#CCN2CCCC2)cc1)CN1CCCC1,-3.1,-8.7,91.8*,-0.8,-11.0,1
NC(=O)C(c1ccc(Cl)cc1Cl)c1ncc(C(F)(F)F)cc1Cl (centres undefined),7.7,10.2,-0.7,2.5,-0.2,0.9
CCC1(c2ccccc2)SC(N)=NC1=O (centres undefined),nt,nt,nt,nt,15.0,nt
O=C(Nc1ccsc1C(=O)O)c1cccc(Oc2ccccc2)c1,nt,nt,nt,nt,-13.2,nt
Cc1c(/C=N/NC(=O)COc2ccccc2[N+](=O)[O-])c2ccccc2n1C,12.9,11.4,56.0*,0.7,3.8,0.9
Cc1ccc(O)c(C(=O)CC(=O)c2ccccc2Cl)c1,20.3,10.7,95.5*,-0.1,-9.5,0.8
CCOC(=O)N1CCN(CCC(=O)Nc2ccc(F)c(F)c2)CC1,nt,nt,nt,nt,10.6,nt
O=C(COc1ccc(S(=O)(=O)N2CCOCC2)cc1)NCCCn1ccnc1,nt,nt,nt,nt,-8.5,nt
CCOc1cccc(CN2CCC(Oc3ccc(C(=O)NCc4ccccn4)cc3)CC2)c1,nt,nt,nt,nt,7.1,nt
Cn1cc(-c2ccccc2C(N)=O)c(=O)c2ccccc21,3.3,6.2,-1.2,0.0,-2.0,1

# Screening data (PubChem)
